Measurements reported in ChEMBL document CHEMBL1141657, “Synthesis, structure elucidation and identification of antitumoural properties of novel fused 1,2,4-triazine aryl derivatives” (Eur J Med Chem, 2008).
Calls of active or inactive are those of the source. The calls are words filed in the database; no cut-off is given here.

Legend:
T47D [1] = test: Growth inhibition of human T47D cells assessed as BrdU incorporation after 72 hrs by spectrophotometry; assay type: functional, cell-based
How it was run: (§1)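 Cancer cells were seeded at 10⁴ cells/mL, preincubated, then exposed for 72 h to DMSO-dissolved compound. Growth was read by BrdU labelling with ELISA spectrophotometry. IC50 was taken from 72 h dose–survival curves. Triplicates.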

Jurkat [2] = test: Cytotoxicity against human Jurkat cells assessed as cell viability at 1 uM after 24 hrs by MTT assay relative to control; assay type: functional; conditions: read-out: Activity
How it was run: (§2)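 Jurkat T-cell leukaemia line grown in RPMI 1640 with 10% FBS, 2 mM L-glutamine and gentamycin at 37 °C, 5% CO2, kept in log phase. Compounds were dissolved in DMSO and applied for 24 h. Cells were washed in HEPES-buffered medium (pH 7.4) and given MTT at 0.5 mg/mL for 45 min at 37 °C. Formazan was dissolved in DMSO and read at 570 nm. Viability is % of control, from three independent measurements.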

Jurkat [3] = test: Cytotoxicity against human Jurkat cells assessed as decrease in cell viability after 24 hrs by MTT assay; assay type: functional, cell-based
How it was run: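 Jurkat cells grown in RPMI 1640/10% FBS at 37 °C, 5% CO2, with 24 h exposure to DMSO-dissolved compound. Read-out was MTT reduction: 0.5 mg/mL in HEPES-buffered medium for 45 min, formazan in DMSO, absorbance at 570 nm. IC50 was taken from 24 h dose–survival curves.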

LS180 = test: Induction of DNA damage in human LS180 cells at 32.6 uM by pulsed field gel electrophoresis; assay type: functional, cell-based
How it was run: (§3)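 After treatment at 32.6, cells were washed twice with PBS. DNA was isolated with lysing buffer plus proteinase K, then purified. Cells were prepared as agarose plugs and run by pulsed field electrophoresis on a 1% agarose gel containing propidium iodide, at 120 V for 1.5 h at room temperature. Experiments were repeated three times.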

[4] = Cytotoxicity against HSF cells assessed as cell viability at 1 uM after 24 hrs by MTT assay relative to control; assay type: cell-based; conditions: human, read-out: Activity
How it was run: (§4)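 Normal human skin fibroblasts (HSF, primary line) were exposed to DMSO-dissolved compound for 24 h. Viability was read by MTT tetrazolium reduction and expressed against untreated control set at 100%.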

[5] = Growth inhibition of HSF cells assessed as BrdU incorporation at 163.0 uM after 72 hrs by spectrophotometry; assay type: cell-based; conditions: human, read-out: GI
How it was run: (§5)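 Cells were seeded at 10⁴ cells/mL and preincubated. Compounds were dissolved in DMSO and added at two fixed concentrations, then incubated for 72 h. End-point was BrdU labelling with ELISA detection, read spectrophotometrically. Result is % growth inhibition versus untreated controls. Triplicates.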

Jurkat [6] = test: Cytotoxicity against human Jurkat cells assessed as cell viability at 50 uM after 24 hrs by MTT assay relative to control; assay type: functional; conditions: read-out: Activity; how it was run: as §2
SiHa [7] = test: Growth inhibition of human SiHa cells assessed as BrdU incorporation at 32.6 uM after 72 hrs by spectrophotometry; assay type: functional; conditions: read-out: GI; how it was run: as §5
[8] = Growth inhibition of african green monkey Vero cells assessed as BrdU incorporation at 32.6 uM after 72 hrs by spectrophotometry; assay type: cell-based; conditions: chlorocebus sabaeus, read-out: GI; how it was run: as §5
T47D [9] = test: Induction of DNA damage in human T47D cells at 32.6 uM by pulsed field gel electrophoresis; assay type: functional, cell-based; how it was run: as §3
SiHa [10] = test: Growth inhibition of human SiHa cells assessed as BrdU incorporation after 72 hrs by spectrophotometry; assay type: functional, cell-based; how it was run: as §1
SiHa [11] = test: Growth inhibition of human SiHa cells assessed as BrdU incorporation at 163.0 uM after 72 hrs by spectrophotometry; assay type: functional; conditions: read-out: GI; how it was run: as §5
[12] = Growth inhibition of human LS180 cells assessed as BrdU incorporation at 163.0 uM after 72 hrs by spectrophotometry; assay type: functional; conditions: LS180, 72 h, read-out: GI; how it was run: as §5
[13] = Induction of apoptosis in HSF cells after 72 hrs by annexin V-propidium iodide based assay; assay type: cell-based; conditions: human
How it was run: (§6)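 Cells were exposed for 72 h, then stained with an annexin V-FITC/propidium iodide detection kit. Apoptotic cells were counted by confocal microscopy using a 460–490 nm filter: yellow nuclei were early apoptosis, red were late, and unstained cells were living. 1000 cells were analysed per measurement, three independent measurements in all. Results are mean ± SD.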

[14] = Cytotoxicity against HSF cells assessed as cell viability at 100 uM after 24 hrs by MTT assay relative to control; assay type: cell-based; conditions: human, read-out: Activity; how it was run: as §4
T47D [15] = test: Induction of apoptosis in human T47D cells after 72 hrs by annexin V-propidium iodide based assay; assay type: functional; how it was run: as §6
[16] = Growth inhibition of african green monkey Vero cells assessed as BrdU incorporation at 163.0 uM after 72 hrs by spectrophotometry; assay type: cell-based; conditions: chlorocebus sabaeus, read-out: GI; how it was run: as §5
[17] = Growth inhibition of HSF cells assessed as BrdU incorporation at 32.6 uM after 72 hrs by spectrophotometry; assay type: cell-based; conditions: human, read-out: GI; how it was run: as §5
T47D [18] = test: Growth inhibition of human T47D cells assessed as BrdU incorporation at 163.0 uM after 72 hrs by spectrophotometry; assay type: functional; conditions: read-out: GI
How it was run: (§7)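 Each cell line was seeded at 10⁴ cells per mL and preincubated. Test agents were dissolved in DMSO, added at two examined concentrations (10 and 50 per mL by mass), and incubated for 72 h. The end-point was BrdU labeling and detection kit III read on an ELISA reader. Percent growth inhibition was calculated against untreated controls, in triplicate.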

SiHa [19] = test: Induction of DNA damage in human SiHa cells at 32.6 uM by pulsed field gel electrophoresis; assay type: functional, cell-based; how it was run: as §3
[20] = Cytotoxicity against HSF cells assessed as cell viability at 50 uM after 24 hrs by MTT assay relative to control; assay type: cell-based; conditions: human, read-out: Activity; how it was run: as §4
T47D [21] = test: Growth inhibition of human T47D cells assessed as BrdU incorporation at 32.6 uM after 72 hrs by spectrophotometry; assay type: functional; conditions: read-out: GI; how it was run: as §7
[22] = Growth inhibition of human LS180 cells assessed as BrdU incorporation after 72 hrs by spectrophotometry; assay type: functional, cell-based; conditions: LS180, 72 h; how it was run: as §1
Jurkat [23] = test: Cytotoxicity against human Jurkat cells assessed as cell viability at 100 uM after 24 hrs by MTT assay relative to control; assay type: functional; conditions: read-out: Activity; how it was run: as §2
[24] = Growth inhibition of human LS180 cells assessed as BrdU incorporation at 32.6 uM after 72 hrs by spectrophotometry; assay type: functional; conditions: LS180, 72 h, read-out: GI; how it was run: as §5

In the case of NNC(=O)c1nnc2n(c1=O)CCN2c1cccc(Cl)c1, the IC50 (T47D [1]) is reported as over 100 µM, the viability at 1 µM (Jurkat [2]) is reported as 100% and the IC50 (Jurkat [3]) is reported as over 100 µM. For the same compound, the Activity (LS180) was “Active”, the viability at 24 h, 1 µM [4] was 108% and the inhibition at 72 h, 163 µM [5] was 0%. The viability at 50 µM (Jurkat [6]) was 116%, the inhibition of growth at 32.6 µM (SiHa [7]) was 45% and the inhibition at 72 h, 32.6 µM [8] was 20%. The Activity (T47D [9]) was “Active”, the IC50 (SiHa [10]) was 75.4 µM and the inhibition of growth at 163 µM (SiHa [11]) was 63%. It also gave an inhibition of growth at 163 µM [12] of 54%, an Activity [13] of 1% and a viability at 24 h, 100 µM [14] of 105%. For the same compound, the Activity (T47D [15]) was 8.5%, the inhibition at 72 h, 163 µM [16] was 29% and the inhibition at 72 h, 32.6 µM [17] was 0%. The inhibition of growth at 163 µM (T47D [18]) was 40%, the Activity (SiHa [19]) was “Active” and the viability at 24 h, 50 µM [20] was 113%. It also gave an inhibition of growth at 32.6 µM (T47D [21]) of 26%, an IC50 [22] of over 100 µM and a viability at 100 µM (Jurkat [23]) of 115%. It also gave an inhibition of growth at 32.6 µM [24] of 42%.
